Activity calls are given as the source filed them. The calls are words filed in the database; no cut-off is given here.
Assays:
[1] = tested on: OVCAR-3; test: Growth inhibitory activity against human ovarian OVCAR-3 cell line; type: functional
In short: (§1)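 Growth inhibition in human cancer cell culture. GI50 is the concentration giving 50% growth inhibition. Compounds were tested at concentrations up to […].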

[2] = tested on: MDA-MB-435; test: Growth inhibitory activity against human breast MDA-MB-435 cell line; type: functional; in short: as §1
[3] = target: T1, DNA topoisomerase 1 (Homo sapiens) (UniProt P11387); test: Induction of topoisomerase I mediated DNA cleavage; weak activity
T1 sequence (whole entry): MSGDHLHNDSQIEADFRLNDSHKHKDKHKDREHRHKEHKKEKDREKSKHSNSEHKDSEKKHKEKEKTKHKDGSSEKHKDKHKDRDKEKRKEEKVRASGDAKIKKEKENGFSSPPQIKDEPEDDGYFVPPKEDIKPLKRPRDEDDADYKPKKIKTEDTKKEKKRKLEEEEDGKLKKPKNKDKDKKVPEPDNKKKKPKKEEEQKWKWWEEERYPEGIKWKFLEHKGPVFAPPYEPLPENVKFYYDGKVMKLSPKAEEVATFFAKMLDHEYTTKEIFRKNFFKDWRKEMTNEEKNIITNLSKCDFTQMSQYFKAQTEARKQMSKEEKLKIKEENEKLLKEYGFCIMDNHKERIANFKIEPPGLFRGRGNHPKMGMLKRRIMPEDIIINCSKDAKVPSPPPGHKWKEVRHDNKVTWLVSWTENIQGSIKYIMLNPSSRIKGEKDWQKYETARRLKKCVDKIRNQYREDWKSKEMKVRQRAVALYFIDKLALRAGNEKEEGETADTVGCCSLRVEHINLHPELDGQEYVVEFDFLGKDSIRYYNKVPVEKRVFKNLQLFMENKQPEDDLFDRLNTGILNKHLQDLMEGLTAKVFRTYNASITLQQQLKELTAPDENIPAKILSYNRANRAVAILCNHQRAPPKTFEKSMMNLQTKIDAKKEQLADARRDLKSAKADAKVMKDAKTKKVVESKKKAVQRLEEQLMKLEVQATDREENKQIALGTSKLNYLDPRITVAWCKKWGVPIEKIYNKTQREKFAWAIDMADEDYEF

[4] = tested on: UACC-62; test: Growth inhibitory activity against human melanoma UACC-62 cell line; type: functional; in short: as §1
[5] = tested on: Panel (Carcinoma cell lines); test: Mean graph mid point for growth inhibition of human cancer cell lines; type: functional; set-up: unit not given here
In short: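 Mean graph midpoint of growth inhibition, taken across all human cancer cell lines successfully tested. Compounds were tested at concentrations up to […], and GI50 is the concentration giving 50% growth inhibition.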

[6] = tested on: HCT-116; test: Growth inhibitory activity against human colon HCT116 cell line; type: functional; in short: as §1
[7] = tested on: DU-145; test: Growth inhibitory activity against human prostate DU-145 cell line; type: functional; in short: as §1
[8] = Growth inhibitory activity against human CNSSF-539 cell line; type: functional; in short: as §1
[9] = tested on: HOP-62; test: Growth inhibitory activity against human lung HOP-62 cell line; type: functional; in short: as §1
[10] = tested on: SN12C; test: Growth inhibitory activity against human renal SN12C cell line; type: functional; in short: as §1
[11] = target: T1, DNA topoisomerase 1 (Homo sapiens); test: Induction of topoisomerase I mediated DNA cleavage; greater activity than parent compound 1
[12] = target: T1, DNA topoisomerase 1 (Homo sapiens); test: Induction of topoisomerase I mediated DNA cleavage; Activity similar to parent compound 1
[13] = target: T1, DNA topoisomerase 1 (Homo sapiens); test: Induction of topoisomerase I mediated DNA cleavage; Greater activity than parent compound 1
[14] = target: T1, DNA topoisomerase 1 (Homo sapiens); test: Induction of topoisomerase I mediated DNA cleavage; Activity similar to 1 uM camptothecin; weak activity

Compound	GI50 [1]	GI50 [2]	DNA cleavage [3]	GI50 [4]	Mean graph mid point [5]	GI50 [6]	GI50 [7]	GI50 [8]	GI50 [9]	GI50 [10]	DNA cleavage [11]	DNA cleavage [12]	DNA cleavage [13]	DNA cleavage [14]
Cl.NCCCn1c2c(c3ccccc3c1=O)C(=O)c1cc3c(cc1-2)OCO3	1.45 µM	1.82 µM	Weak activity	0.18 µM	0.25	0.68 µM	0.06 µM	0.43 µM	0.28 µM	0.19 µM	–	–	–	–
COc1cc2c3c(n(CCCN)c(=O)c2cc1OC)-c1cc2c(cc1C3=O)OCO2.Cl	–	–	–	–	0.16	–	–	0.26 µM	–	–	greater activity than compound 1	–	–	–
O=C1c2ccccc2-c2c1c1ccccc1c(=O)n2CCCO	–	–	–	–	–	–	–	52.5 µM	–	–	–	Activity similar to parent compound 1	–	–
N=C(N)NCCCn1c2c(c3ccccc3c1=O)C(=O)c1ccccc1-2.O=C(O)C(F)(F)F	18.2 µM	25.7 µM	–	11 µM	9.77	22.4 µM	7.59 µM	0.37 µM	0.69 µM	0.23 µM	–	–	Greater activity than compound 1	–
O=C1c2ccccc2-c2c1c1ccccc1c(=O)n2CCN1CCNCC1	1.12 µM	1.95 µM	Weak activity	1.38 µM	1.86	0.58 µM	3.09 µM	1.99 µM	1.91 µM	2.19 µM	–	–	–	–
Cl.NCCCCn1c2c(c3ccccc3c1=O)C(=O)c1ccccc1-2	0.52 µM	0.84 µM	–	0.05 µM	0.16	0.1 µM	0.01 µM	0.1 µM	0.08 µM	0.04 µM	greater activity than compound 1	–	–	–
O=C1c2ccccc2-c2c1c1ccccc1c(=O)n2CCO	–	–	–	–	–	–	–	12.2 µM	–	–	–	Activity similar to parent compound 1	–	–
CCn1c2c(c3cc(OC)c(OC)cc3c1=O)C(=O)c1cc3c(cc1-2)OCO3	3 µM	2.6 µM	–	2.1 µM	2.4	2.6 µM	2.3 µM	2 µM	2.2 µM	3.6 µM	–	–	–	+/-
COc1cc2c3c(n(C)c(=O)c2cc1OC)-c1cc2c(cc1C3=O)OCO2	–	96 µM	–	4.2 µM	20	35 µM	37 µM	41 µM	1.3 µM	68 µM	–	Activity similar to parent compound 1	–	–
O=C1c2ccccc2-c2c1c1ccccc1c(=O)n2CCN1CCOCC1	81.3 µM	> 100 µM	–	29.5 µM	67.6	36.3 µM	> 100 µM	85.1 µM	> 100 µM	93.3 µM	–	–	Greater activity than compound 1	–
O=C1c2ccccc2-c2c1c1ccccc1c(=O)n2CCCl	–	–	–	–	–	–	–	2.24 µM	–	–	–	–	–	+/-
CC[C@@]1(O)C(=O)OCc2c1cc1n(c2=O)Cc2cc3ccccc3nc2-1 [CAMPTOTHECIN]	–	–	–	–	0.04	–	–	0.01 µM	–	–	–	–	Active	–
CCCn1c2c(c3ccccc3c1=O)C(=O)c1cc3c(cc1-2)OCO3	20.9 µM	> 100 µM	–	> 100 µM	66.1	30.2 µM	> 100 µM	> 100 µM	> 100 µM	> 100 µM	–	Activity similar to parent compound 1	–	–
